From ChEMBL document CHEMBL4371073, “Improvement of Aqueous Solubility of Lapatinib-Derived Analogues: Identification of a Quinolinimine Lead for Human African Trypanosomiasis Drug Development” (J Med Chem, 2019)

experiment: Chemical stability in 0.01 N NaOH solution at 2 mg up to 16 hrs by LC-MS analysis; assay type: physicochemical; conditions: not given

| Structure (SMILES) | Stability |
| --- | --- |
| CN1CCCN(c2ncc(-c3ccc4/c(=N/c5cnccn5)ccn(C)c4c3)cn2)CC1 | Stable |

experiment: Intrinsic clearance in human liver microsomes by LC-MS/MS analysis; assay type: ADME, Microsome; conditions: liver microsomes, read-out: CLH
How it was run: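 Human liver microsomes were incubated with compound and samples analyzed by LC/MS/MS. Clint is expressed as μL/min/mg.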

| Structure (SMILES) | microsomal CLint |
| --- | --- |
| CN(CCNc1ncc(-c2ccc3c(Nc4cnccn4)ccnc3c2)cn1)C(=O)OC(C)(C)C | > 300 µL/min/mg |
| CN1CCN(c2ncc(-c3ccc4c(Nc5cnccn5)ccnc4c3)cn2)CC1 | 180 µL/min/mg |

same assay, conditions: microsomes

| Structure (SMILES) | Microsomal intrinsic clearance |
| --- | --- |
| c1cnc(Nc2ccnc3cc(-c4cnc(N5CCNCC5)nc4)ccc23)cn1 | 30 µL/min/mg |
| CCn1cc/c(=N\c2cnccn2)c2ccc(-c3cnc(N4CCCN(C)CC4)nc3)cc21 | 38 µL/min/mg |
| CN1CCN(c2ncc(Nc3ccc4c(Nc5cnccn5)ccnc4c3)cn2)CC1 | 46 µL/min/mg |
| CN1C[C@@H]2C[C@H]1CN2c1ncc(-c2ccc3c(Nc4cnccn4)ccnc3c2)cn1 | 37 µL/min/mg |
| CN1CCC2(CCN(c3ncc(-c4ccc5c(Nc6cnccn6)ccnc5c4)cn3)C2)C1 (stereo not drawn) | 77 µL/min/mg |
| CN1CCN(c2ncc(-c3ccc4c(Nc5cnccn5)ccnc4c3)cn2)CC1.CS(=O)(=O)O | 170 µL/min/mg |
| O=C(O)CN1CCN(c2ncc(-c3ccc4c(Nc5cnccn5)ccnc4c3)cn2)CC1 | 53 µL/min/mg |
| NCCNc1ncc(-c2ccc3c(Nc4cnccn4)ccnc3c2)cn1 | 86 µL/min/mg |
| COc1ccc(NC(=O)c2ccc(-c3cnc(N4CCCN(C)CC4)nc3)cc2O)cc1Cl | 24 µL/min/mg |
| CCCn1cc/c(=N\c2cnccn2)c2ccc(-c3cnc(N4CCCN(C)CC4)nc3)cc21 | 51 µL/min/mg |
| CN1CCN(c2ncc(-c3ccc4c(Nc5cnccn5)ccnc4c3)cn2)CC1.Cl | 160 µL/min/mg |
| c1cnc(Nc2ccnc3cc(-c4cnc(N5CCCCCC5)nc4)ccc23)cn1 | > 300 µL/min/mg |
| CN1CCN(c2ncc(-c3ccc4c(Nc5cnccn5)ccnc4c3)cn2)CC1.O=C(O)CC(O)(CC(=O)O)C(=O)O | 190 µL/min/mg |
| CN1CCN(c2ccc(-c3ccc4c(Nc5cnccn5)ccnc4c3)cc2)CC1 | 61 µL/min/mg |
| CN(C)CCN(C)c1ncc(-c2ccc3c(Nc4cnccn4)ccnc3c2)cn1 | 45 µL/min/mg |
| O=C(O)[C@@H]1CCCN1c1ncc(-c2ccc3c(Nc4cnccn4)ccnc3c2)cn1 | < 3 µL/min/mg |
| CN1CCCN(c2ncc(-c3ccc4c(N(C)c5cnccn5)ccnc4c3)cn2)CC1 | 170 µL/min/mg |
| COC(=O)[C@@H]1CCCN1c1ncc(-c2ccc3c(Nc4cnccn4)ccnc3c2)cn1 | 220 µL/min/mg |
| CC(C)(C)OC(=O)NCCNc1ncc(-c2ccc3c(Nc4cnccn4)ccnc3c2)cn1 | > 300 µL/min/mg |
| CN1CC2(CCN(c3ncc(-c4ccc5c(Nc6cnccn6)ccnc5c4)cn3)C2)C1 | 43 µL/min/mg |
| CN1C[C@H]2C[C@@H]1CN2c1ncc(-c2ccc3c(Nc4cnccn4)ccnc3c2)cn1 | 41 µL/min/mg |

The remaining lines, values ahead:

| Microsomal intrinsic clearance | Structure (SMILES) |
| --- | --- |
| 300 µL/min/mg | CN1CCN(c2ncc(-c3ccc4c(NC5CCCCC5)ccnc4c3)cn2)CC1 |
| 94 µL/min/mg | CN1CCN(c2ncc(-c3ccc4c(NC5CCOCC5)ccnc4c3)cn2)CC1 |
| 160 µL/min/mg | CN1CCN(c2ncc(-c3ccc4c(N[C@@H]5CCCC[C@H]5O)ccnc4c3)cn2)CC1 |
| 300 µL/min/mg | CCCN1CCCN(c2ncc(-c3ccc4c(Nc5cnccn5)ccnc4c3)cn2)CC1 |
| > 300 µL/min/mg | CCN1CCN(c2ncc(-c3ccc4c(Nc5cnccn5)ccnc4c3)cn2)CC1 |
| 79 µL/min/mg | Cc1nccnc1Nc1ccnc2cc(-c3cnc(N4CCCN(C)CC4)nc3)ccc12 |
| 100 µL/min/mg | Cc1cnc(Nc2ccnc3cc(-c4cnc(N5CCCN(C)CC5)nc4)ccc23)cn1 |
| 72 µL/min/mg | Cc1cncc(Nc2ccnc3cc(-c4cnc(N5CCCN(C)CC5)nc4)ccc23)n1 |
| 200 µL/min/mg | CCN1CCCN(c2ncc(-c3ccc4c(Nc5cnccn5)ccnc4c3)cn2)CC1 |
| 170 µL/min/mg | CN1CCN(c2ncc(-c3ccc4c(NCC5CCOCC5)ccnc4c3)cn2)CC1 |
| 77 µL/min/mg | CN1CCCN(c2ncc(-c3ccc4c(Nc5cnccn5)ccnc4c3)cn2)CC1 |

experiment: Stability in presence of sodium cyanide at 2.3 mg up to 24 hrs by LC-MS analysis; assay type: physicochemical; conditions: not given

| Structure (SMILES) | Stability |
| --- | --- |
| CN1CCCN(c2ncc(-c3ccc4/c(=N/c5cnccn5)ccn(C)c4c3)cn2)CC1 | Stable |

experiment: Chemical stability in 0.01 N HCl solution at 2 mg up to 16 hrs by LC-MS analysis; assay type: physicochemical; conditions: not given

| Structure (SMILES) | Stability |
| --- | --- |
| CN1CCCN(c2ncc(-c3ccc4/c(=N/c5cnccn5)ccn(C)c4c3)cn2)CC1 | Stable |

experiment: Stability in presence of GSH at 2.3 mg up to 24 hrs by LC-MS analysis; assay type: physicochemical; conditions: not given

| Structure (SMILES) | Stability |
| --- | --- |
| CN1CCCN(c2ncc(-c3ccc4/c(=N/c5cnccn5)ccn(C)c4c3)cn2)CC1 | Stable |
